Test results from ChEMBL document CHEMBL3085734, “Indole diterpene alkaloids as novel inhibitors of the Wnt/β-catenin pathway in breast cancer cells” (Eur J Med Chem, 2013).
The source made the active and inactive calls. The calls are words filed in the database; no cut-off is given here.

What was measured:
Mus musculus [1] = test: Toxicity in CD-1 mouse assessed as incidence of tremor at 0.19 mg/kg, ip measured every 10 to 15 mins for 8 hrs up to day 14; format: organism-based; design: dose 0.19 mg/kg, route intraperitoneal; conditions: in vivo
Method in brief: (§1)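 Male CD-1 mice (18–22 g), housed singly 3 days beforehand, given a single i.p. dose of DMSO stock diluted in saline (DMSO ≤2.0 µL/g); vehicle controls. Up-and-Down Procedure per EPA 870.1100 (sigma 0.33): start 1.92 mg/kg, then ×3.2 up or down according to tremor response, range 0.19–19.6 mg/kg. Tremors scored over 14 days; EC50 from AOT425StatPgm.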

Mus musculus [2] = test: Toxicity in CD-1 mouse assessed as incidence of tremor at 1.92 mg/kg, ip measured every 10 to 15 mins for 8 hrs up to day 14; format: organism-based; design: dose 1.92 mg/kg, route intraperitoneal; conditions: in vivo; method in brief: as §1
[3] = target: Calcium-activated potassium channel slo-1 (Caenorhabditis elegans, UniProt Q95V25); test: Inhibition of wild type L4 larval stage of Caenorhabditis elegans N2 bristol BK channel assessed as induction of reversal locomotion at 1 uM after 42 hrs
Method in brief: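 30–40 synchronized L1 larvae of wild-type N2 placed on OP50-seeded NGM plates containing 1.0 µM compound or DMSO. Incubated 42 h at 20°C. L4 worms then moved to unseeded NGM and acclimatized 1 min before reversals were counted, at least 10 worms per treatment. slo-1(js379) strain NM1968 served as positive control.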

Mus musculus [4] = test: Toxicity in ip dosed CD-1 mouse assessed as incidence of tremor measured every 10 to 15 mins for 8 hrs up to day 14; format: organism-based; method in brief: as §1
Mus musculus [5] = test: Toxicity in CD-1 mouse assessed as incidence of tremor at 0.60 mg/kg, ip measured every 10 to 15 mins for 8 hrs up to day 14; format: organism-based; design: dose 0.6 mg/kg, route intraperitoneal; conditions: in vivo, 0.6 mg/kg; method in brief: as §1
Mus musculus [6] = test: Toxicity in CD-1 mouse assessed as incidence of tremor at 19.6 mg/kg, ip measured every 10 to 15 mins for 8 hrs up to day 14; format: organism-based; design: dose 19.6 mg/kg, route intraperitoneal; conditions: in vivo
Method in brief: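 Male CD-1 mice (18–22 g), housed individually. Compounds given ip in DMSO diluted with saline (DMSO ≤2.0 µL/g). Up-and-Down Procedure per EPA 870.1100: sigma 0.33, starting dose 1.92 mg/kg, changed in 3.2-fold steps by tremor response, range 0.19–19.6 mg/kg. Observed every 10–15 min for 1 h, hourly for 8 h, then daily to day 14. Tremor EC50 calculated with AOT425StatPgm.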

MDA-MB-231 [7] = test: Antimigratory activity against human MDA-MB-231 cells after 24 hrs by wound-healing assay; format: functional, cell-based; conditions: MDA-MB-231, 24 h
Method in brief: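 Confluent MDA-MB-231 monolayers scratched with a pipette tip, then washed. Compounds added in 0.5% FBS medium, in triplicate, for 24 h. Cells then fixed and stained with Diff-Quick. Cells that migrated into the wound were counted in at least five random fields at 400X.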

MDA-MB-231 [8] = test: Antiproliferative activity against human MDA-MB-231 cells after 72 hrs by MTT assay; format: functional, cell-based; conditions: MDA-MB-231, 72 h
Method in brief: (§2)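 Seeding: MCF-7 at 10×10³ and MDA-MB-231 at 8×10³ cells/well, attached overnight. Medium: serum-free RPMI for MCF-7 and RPMI with 5% FBS for MDA-MB-231, with graded compound doses, for 72 h at 37°C. Readout: MTT (1 mg/mL) for 4 h, formazan dissolved in DMSO, absorbance at 570 nm. Cell numbers taken from a standard curve as % survival versus DMSO. IC50 obtained by nonlinear regression. Final DMSO ≤0.2%.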

MCF7 = test: Antiproliferative activity against human MCF7 cells after 72 hrs by MTT assay; format: functional, cell-based; conditions: MCF7, 72 h; method in brief: as §2
MDA-MB-231 [9] = test: Antiinvasive activity against human MDA-MB-231 cells at 7.5 to 15 uM after 24 hrs by cultrex BME assay
MDA-MB-231 [10] = test: Inhibition of Wnt/beta-catenin signaling pathway in human MDA-MB-231 cells assessed as decrease in expression of beta-catenin level at 7.6 uM after 48 hrs by DAPI staining-based confocal laser scanning microscopy; format: cell-based
Method in brief: (§3)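 MDA-MB-231 cells seeded at 5×10⁴/chamber and attached overnight in 10% FBS. Treated 48 h in 0.5% FBS medium. Cells fixed in −20°C methanol and blocked with 2% BSA-TBST. Stained with anti-total β-catenin (1:300, overnight at 4°C), then Alexa Fluor 594 secondary, with DAPI counterstain. Confocal imaging at 200X; red intensity compared with untreated control. Duplicate chambers, experiments repeated at least three times.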

MDA-MB-231 [11] = test: Inhibition of Wnt/beta-catenin signaling pathway in human MDA-MB-231 cells assessed as decrease in expression of beta-catenin level at 48.2 uM after 48 hrs by DAPI staining-based confocal laser scanning microscopy; format: cell-based; method in brief: as §3
MDA-MB-231 [12] = test: Inhibition of Wnt/beta-catenin signaling pathway in human MDA-MB-231 cells assessed as decrease in expression of beta-catenin level at 9.6 uM after 48 hrs by DAPI staining-based confocal laser scanning microscopy; format: cell-based
Method in brief: (§4)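 MDA-MB-231 cells, 5 × 10^4 per chamber (2 replicates/group), attached overnight in 10% FBS medium, then treated 48 h in 0.5% FBS medium (final DMSO ≤0.2%). Methanol-fixed at −20 °C, blocked in 2% BSA-TBST, anti-total β-catenin (1:300, overnight 4 °C), Alexa Fluor 594 secondary, DAPI counterstain. Confocal imaging at 200X; red intensity compared with vehicle; ≥3 independent repeats.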

MDA-MB-231 [13] = test: Inhibition of Wnt/beta-catenin signaling pathway in human MDA-MB-231 cells assessed as decrease in expression of beta-catenin level at 19 uM after 48 hrs by DAPI staining-based confocal laser scanning microscopy; format: cell-based; method in brief: as §4
MDA-MB-231 [14] = test: Inhibition of Wnt/beta-catenin signaling pathway in human MDA-MB-231 cells assessed as decrease in expression of beta-catenin level at 8 uM after 48 hrs by DAPI staining-based confocal laser scanning microscopy; format: cell-based; method in brief: as §4
[15] = Inhibition of Wnt/beta-catenin signaling pathway in mouse C2C12 cells assessed as induction of nuclear translocation of beta-catenin after 24 hrs by propidium iodide staining-based laser scanning cytometry; format: cell-based; conditions: C2C12, 24 h

Calcium-activated potassium channel slo-1, sequence (Q95V25 whole entry): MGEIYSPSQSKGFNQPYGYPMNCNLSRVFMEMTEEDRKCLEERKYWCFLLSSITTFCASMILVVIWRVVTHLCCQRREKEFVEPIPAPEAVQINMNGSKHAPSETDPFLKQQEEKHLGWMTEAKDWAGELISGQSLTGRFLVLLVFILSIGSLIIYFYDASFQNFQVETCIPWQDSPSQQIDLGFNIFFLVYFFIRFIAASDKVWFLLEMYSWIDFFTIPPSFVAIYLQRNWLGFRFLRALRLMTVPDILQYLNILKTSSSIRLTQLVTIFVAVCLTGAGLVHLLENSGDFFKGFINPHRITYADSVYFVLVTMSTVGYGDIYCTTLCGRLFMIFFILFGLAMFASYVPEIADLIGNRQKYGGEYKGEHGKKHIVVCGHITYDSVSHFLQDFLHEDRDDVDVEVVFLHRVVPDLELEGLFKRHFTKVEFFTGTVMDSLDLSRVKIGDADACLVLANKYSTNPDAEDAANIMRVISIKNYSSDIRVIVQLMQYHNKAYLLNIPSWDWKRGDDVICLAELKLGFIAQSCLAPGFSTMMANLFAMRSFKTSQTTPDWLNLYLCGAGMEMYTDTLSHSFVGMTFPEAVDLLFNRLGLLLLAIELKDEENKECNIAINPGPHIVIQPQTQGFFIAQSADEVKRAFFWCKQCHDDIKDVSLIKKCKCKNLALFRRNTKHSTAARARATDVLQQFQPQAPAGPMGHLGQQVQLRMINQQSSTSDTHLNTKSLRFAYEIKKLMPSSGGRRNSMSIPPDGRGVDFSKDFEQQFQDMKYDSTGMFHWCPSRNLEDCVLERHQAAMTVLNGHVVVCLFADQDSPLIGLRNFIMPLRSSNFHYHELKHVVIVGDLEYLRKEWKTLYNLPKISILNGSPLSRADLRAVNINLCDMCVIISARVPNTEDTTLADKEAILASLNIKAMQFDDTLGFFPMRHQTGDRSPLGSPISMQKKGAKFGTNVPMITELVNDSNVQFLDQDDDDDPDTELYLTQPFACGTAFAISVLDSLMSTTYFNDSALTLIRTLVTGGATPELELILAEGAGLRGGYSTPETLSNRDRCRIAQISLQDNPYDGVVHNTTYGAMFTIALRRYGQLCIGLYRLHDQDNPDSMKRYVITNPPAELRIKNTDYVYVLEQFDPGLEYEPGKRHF

Structure (SMILES)	inhibition (INH) [3]	IC50 (MDA-MB-231 [7]) [µM]	IC50 (MDA-MB-231 [8]) [µM]	IC50 (MCF7) [µM]	Activity (MDA-MB-231 [9])	other results
C=C(C)[C@H]1O[C@H]2CC[C@@]3(C)[C@@](O)(CC[C@H]4[C@@H]5OC(C)(C)[C@H]6C[C@@H]7C(=C)Cc8c(Cl)cc9[nH]c(c5c9c8[C@@]76O)[C@@]43C)[C@]23O[C@@H]3[C@H]1O [PENITREM A]	Active					Activity (Mus musculus [1]): Non-toxic; Activity (Mus musculus [2]): Toxic
C=C1Cc2c(Br)cc3[nH]c4c5c3c2[C@H]2[C@@H]1C[C@H]2C(C)(C)O[C@H]5[C@@H]1CC[C@@]2(O)[C@@]35O[C@@H]3[C@@H](O)[C@@H](C(=C)C)O[C@H]5CC[C@]2(C)[C@@]41C						EC50 (Mus musculus [4]): 3.43 mg/kg; Activity (Mus musculus [5]): Non-toxic; Activity (Mus musculus [6]): Toxic
C=C(C)[C@H]1O[C@H]2CC[C@@]3(C)[C@@](O)(CC[C@H]4[C@@H]5OC(C)(C)[C@@H]6C[C@@H]7C(=C)Cc8c(Cl)cc9[nH]c(c5c9c8[C@@]76O)[C@@]43C)[C@]23O[C@@H]3[C@H]1OC		> 50	> 50	22.7	Active	
C=C(C)[C@H]1O[C@H]2CC[C@@]3(C)[C@@](O)(CC[C@H]4[C@@H]5OC(C)(C)[C@@H]6C[C@@H]7C(=C)Cc8c(Cl)cc9c(c5c(n9Cc5cccc(OC)c5)[C@@]43C)c8[C@@]76O)[C@]23O[C@@H]3[C@H]1OCc1cccc(OC)c1		> 50	> 50	> 50	Active	
C=C(C)[C@H]1O[C@H]2CC[C@@]3(C)[C@@](O)(CC[C@H]4[C@@H]5OC(C)(C)[C@@H]6C[C@@H]7C(=C)Cc8c(Cl)cc9c(c5c(n9C)[C@@]43C)c8[C@@]76O)[C@]23O[C@@H]3[C@H]1OC	Not Active	> 50	> 50	> 50	Active	Activity (Mus musculus [6]): ND(Insoluble)
C=C(C)[C@H]1O[C@H]2CC[C@@]3(C)[C@@](O)(CC[C@H]4[C@@H]5OC(C)(C)[C@@H]6C[C@@H]7C(=C)Cc8c(Cl)cc9[nH]c(c5c9c8[C@@]76O)[C@@]43C)[C@]23O[C@@H]3[C@H]1OCc1ccccc1		> 50	> 50	> 50		
CC(C)(O)[C@@H]1CC[C@]2(C)[C@H](CC[C@@]3(C)[C@H]2CC[C@H]2Cc4c([nH]c5ccccc45)[C@@]23C)O1 [PASPALINE]	Not Active					inhibition (MDA-MB-231 [10]): Active
C=C1Cc2c(Cl)cc3[nH]c4c5c3c2[C@@]2(O)[C@@H]1C[C@H]2C(C)(C)O[C@H]5[C@@H]1CC[C@@]2(O)[C@@]35O[C@@H]3[C@H](O)O[C@H]5CC[C@]2(C)[C@@]41C	Not Active	48.2	43.8	13.3	Active	inhibition (MDA-MB-231 [11]): Active; Activity (Mus musculus [6]): ND(Insoluble)
C=C(C)[C@H]1O[C@H]2CC[C@@]3(C)[C@@](O)(CC[C@H]4[C@@H]5OC(C)(C)[C@@H]6C[C@@H]7C(=C)Cc8c(Br)cc9[nH]c(c5c9c8[C@@]76O)[C@@]43C)[C@]23O[C@@H]3[C@H]1O	Not Active					inhibition (MDA-MB-231 [12]): Active; EC50 (Mus musculus [4]): 0.32 mg/kg; Activity (Mus musculus [5]): Toxic; Activity (Mus musculus [1]): Non-toxic; Activity (Mus musculus [2]): Toxic
CC(C)=CCC[C@]1(C)[C@@H](O)CC[C@@]2(C)[C@H]1CC[C@H]1Cc3c([nH]c4ccccc34)[C@@]12C [EMINDOLE SB]	Not Active					inhibition (MDA-MB-231 [13]): Active
C=C(C)[C@H]1O[C@H]2CC[C@@]3(C)[C@@](O)(CC[C@H]4[C@@H]5OC(C)(C)[C@@H]6C[C@@H]7C(=C)Cc8c(Cl)cc9c(c5c(n9C)[C@@]43C)c8[C@@]76O)[C@]23O[C@@H]3[C@H]1O		> 50	> 50		Active	
C=C(C)[C@H]1O[C@H]2CC[C@@]3(C)[C@@](O)(CC[C@H]4[C@@H]5OC(C)(C)[C@@H]6C[C@@H]7C(=C)Cc8c(Cl)cc9[nH]c(c5c9c8[C@@]76O)[C@@]43C)[C@]23O[C@@H]3[C@H]1OC(=O)c1ccccc1	Not Active	> 50	13.8	> 50	Active	Activity (Mus musculus [6]): ND(Insoluble)
C=C(C)[C@H]1O[C@H]2CC[C@@]3(C)[C@@](O)(CC[C@H]4[C@@H]5OC(C)(C)[C@@H]6C[C@@H]7C(=C)Cc8c(Cl)cc9[nH]c(c5c9c8[C@@]76OO)[C@@]43C)[C@]23O[C@@H]3[C@H]1O		> 50	> 50	> 50	Active	
C=C(C)[C@H]1O[C@H]2CC[C@@]3(C)[C@@](O)(CC[C@H]4[C@@H]5OC(C)(C)[C@H]6C[C@@H]7C(=C)Cc8c(Cl)cc9[nH]c(c5c9c8[C@@]76O)[C@@]43C)[C@@]23O[C@H]3[C@H]1O [PENITREM A]		8.7	9.8	11.9	Active	inhibition (MDA-MB-231 [14]): Active; EC50 [15]: 0.98 µM
C=C1Cc2c(Cl)cc3[nH]c4c5c3c2[C@@]2(O)[C@@H]1C[C@H]2C(C)(C)O[C@H]5[C@@H]1CC[C@@]2(O)[C@@]35O[C@@H]3[C@@](O)(/C=C(/C)COC(C)=O)O[C@H]5CC[C@]2(C)[C@@]41C		> 50	10	32.3		
